Assay results reported in ChEMBL document CHEMBL1165965, “Synthesis and structure-activity relationships of 1,2,3,4-tetrahydropyrido[2,3-b]pyrazines as potent and selective inhibitors of the anaplastic lymphoma kinase” (Bioorg Med Chem, 2010).

Legend:
[1] = target: AP2-associated protein kinase 1 (Homo sapiens) (UniProt Q2M2I8); assay: Inhibition of AAK1 at 1 uM
How it was run: (§1)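 Ambit KINOMEscan screen at a single concentration across a 250–400 kinase panel, recorded as percent inhibition. Selectivity was expressed as S(90), the fraction of kinases inhibited >90%.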

[2] = test system: Hepatocyte growth factor receptor (Homo sapiens), P08581 [Y1235D]; assay: Inhibition of MET Y1235D mutant at 1 uM
[3] = target: Cyclin-dependent kinase 11B (Homo sapiens) (UniProt P21127); assay: Inhibition of CDC2L1 at 1 uM
[4] = target: Tyrosine-protein kinase Fgr (Homo sapiens) (UniProt P09769); assay: Inhibition of FGR at 1 uM
How it was run: (§2)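 Single-concentration screen on the Ambit KINOMEscan platform, run against a panel of 250–400 kinases. Per-kinase inhibition was also summarized as S(90), the fraction of kinases inhibited by more than 90%.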

[5] = target: Epidermal growth factor receptor (Homo sapiens) (UniProt P04626+P00533+Q15303+P21860); assay: Inhibition of EGFR L747-T751del, Sins mutant at 1 uM; format: protein assay
How it was run: (§3)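 Single-concentration screen using Ambit Bioscience KINOMEscan technology across a panel of 250–400 kinases. Per-kinase inhibition from this screen was summarized as S(90), the fraction of kinases inhibited by more than 90%.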

[6] = target: ALK tyrosine kinase receptor (Homo sapiens, UniProt Q9UM73); assay: Inhibition of ALK by time-resolved fluorescence assay
How it was run: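 Baculovirus-expressed ALK (30 ng/ml) on plates coated with GST–PLC-gamma substrate in TBS. Reaction ran 15 min at 37 °C. Europium-labeled anti-phosphotyrosine antibody was added for 1 h at 37 °C, then enhancement solution for 30 min, and TRF was read. IC50 came from a variable-slope sigmoidal fit of % inhibition vs log concentration.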

[7] = target: T1, Cyclin-G-associated kinase (Homo sapiens) (UniProt O14976); assay: Inhibition of GAK at 1 uM; how it was run: as §2
T1 sequence (whole entry): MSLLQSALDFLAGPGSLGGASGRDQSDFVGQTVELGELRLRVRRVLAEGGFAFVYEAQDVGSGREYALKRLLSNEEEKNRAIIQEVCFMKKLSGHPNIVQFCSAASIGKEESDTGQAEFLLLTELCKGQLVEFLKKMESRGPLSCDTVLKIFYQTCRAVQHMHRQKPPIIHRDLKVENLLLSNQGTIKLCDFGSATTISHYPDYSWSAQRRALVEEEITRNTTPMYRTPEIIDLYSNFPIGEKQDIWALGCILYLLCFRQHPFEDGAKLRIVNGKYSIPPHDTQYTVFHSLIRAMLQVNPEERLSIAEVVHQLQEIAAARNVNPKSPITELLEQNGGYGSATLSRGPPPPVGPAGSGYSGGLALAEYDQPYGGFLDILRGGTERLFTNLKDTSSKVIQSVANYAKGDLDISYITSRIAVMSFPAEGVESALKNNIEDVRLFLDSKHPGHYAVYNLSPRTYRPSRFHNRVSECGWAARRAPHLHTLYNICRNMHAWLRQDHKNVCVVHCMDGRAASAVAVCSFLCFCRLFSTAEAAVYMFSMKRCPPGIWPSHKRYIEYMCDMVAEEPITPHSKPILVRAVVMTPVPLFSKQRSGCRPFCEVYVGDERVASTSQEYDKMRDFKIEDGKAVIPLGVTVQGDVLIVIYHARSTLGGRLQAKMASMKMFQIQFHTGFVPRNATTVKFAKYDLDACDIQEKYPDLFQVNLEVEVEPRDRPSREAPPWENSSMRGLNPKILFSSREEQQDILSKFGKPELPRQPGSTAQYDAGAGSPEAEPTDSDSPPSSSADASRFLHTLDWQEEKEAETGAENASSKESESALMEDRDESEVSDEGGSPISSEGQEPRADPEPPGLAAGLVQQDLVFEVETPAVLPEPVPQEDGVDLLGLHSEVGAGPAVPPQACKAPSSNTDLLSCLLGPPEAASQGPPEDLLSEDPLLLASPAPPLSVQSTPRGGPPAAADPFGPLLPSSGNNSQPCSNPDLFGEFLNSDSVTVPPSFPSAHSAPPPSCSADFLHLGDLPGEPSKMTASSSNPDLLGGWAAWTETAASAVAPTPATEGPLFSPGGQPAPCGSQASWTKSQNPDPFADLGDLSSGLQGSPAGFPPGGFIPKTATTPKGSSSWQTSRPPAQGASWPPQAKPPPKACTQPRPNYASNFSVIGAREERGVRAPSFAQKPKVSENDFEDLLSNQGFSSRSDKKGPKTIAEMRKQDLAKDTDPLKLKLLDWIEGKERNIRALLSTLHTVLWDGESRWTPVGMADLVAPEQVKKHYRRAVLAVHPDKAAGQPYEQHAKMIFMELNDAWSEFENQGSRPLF

[8] = target: 5'-AMP-activated protein kinase catalytic subunit alpha-1 (Homo sapiens) (UniProt Q13131); assay: Inhibition of AMPK-alpha1 at 1 uM; how it was run: as §1
[9] = target: Tyrosine-protein kinase SYK (Homo sapiens) (UniProt P43405); assay: Inhibition of SYK at 1 uM
[10] = target: Dual specificity testis-specific protein kinase 1 (Homo sapiens) (UniProt Q15569); assay: Inhibition of TESK1 at 1 uM
[11] = target: Cyclin-dependent kinase 15 (Homo sapiens) (UniProt Q96Q40); assay: Inhibition of PFTAIRE2 at 1 uM
[12] = target: Serine/threonine-protein kinase 35 (Homo sapiens) (UniProt Q8TDR2); assay: Inhibition of STK35 at 1 uM
[13] = target: Focal adhesion kinase 1 (Homo sapiens) (UniProt Q05397); assay: Inhibition of FAK at 1 uM; how it was run: as §3
[14] = target: MAP kinase-interacting serine/threonine-protein kinase 2 (Homo sapiens) (UniProt Q9HBH9); assay: Inhibition of MKNK2 at 1 uM
How it was run: (§4)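 Kinase-panel screen using KINOMEscan technology, with 250–400 kinases per panel. Each compound was tested at a single concentration, and inhibition of each kinase was recorded. Selectivity was summarised as S(90), the fraction of kinases inhibited by more than 90%.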

[15] = target: Casein kinase I isoform delta (Homo sapiens) (UniProt P48730); assay: Inhibition of CSNK1D at 1 uM; how it was run: as §3
[16] = target: Serine/threonine-protein kinase Nek6 (Homo sapiens) (UniProt Q9HC98); assay: Inhibition of NEK6 at 1 uM
[17] = target: Misshapen-like kinase 1 (Homo sapiens) (UniProt Q8N4C8); assay: Inhibition of MINK at 1 uM
[18] = target: Serine/threonine-protein kinase PAK 3 (Homo sapiens) (UniProt O75914); assay: Inhibition of PAK3 at 1 uM
[19] = target: Rho-associated protein kinase 1 (Homo sapiens) (UniProt Q13464); assay: Inhibition of ROCK1 at 1 uM
[20] = target: Maternal embryonic leucine zipper kinase (Homo sapiens) (UniProt Q14680); assay: Inhibition of MELK at 1 uM; how it was run: as §4
[21] = target: Serine/threonine-protein kinase 38-like (Homo sapiens) (UniProt Q9Y2H1); assay: Inhibition of NDR2 at 1 uM

5'-AMP-activated protein kinase catalytic subunit alpha-1 (Homo sapiens), sequence (Q13131 whole entry, looked up): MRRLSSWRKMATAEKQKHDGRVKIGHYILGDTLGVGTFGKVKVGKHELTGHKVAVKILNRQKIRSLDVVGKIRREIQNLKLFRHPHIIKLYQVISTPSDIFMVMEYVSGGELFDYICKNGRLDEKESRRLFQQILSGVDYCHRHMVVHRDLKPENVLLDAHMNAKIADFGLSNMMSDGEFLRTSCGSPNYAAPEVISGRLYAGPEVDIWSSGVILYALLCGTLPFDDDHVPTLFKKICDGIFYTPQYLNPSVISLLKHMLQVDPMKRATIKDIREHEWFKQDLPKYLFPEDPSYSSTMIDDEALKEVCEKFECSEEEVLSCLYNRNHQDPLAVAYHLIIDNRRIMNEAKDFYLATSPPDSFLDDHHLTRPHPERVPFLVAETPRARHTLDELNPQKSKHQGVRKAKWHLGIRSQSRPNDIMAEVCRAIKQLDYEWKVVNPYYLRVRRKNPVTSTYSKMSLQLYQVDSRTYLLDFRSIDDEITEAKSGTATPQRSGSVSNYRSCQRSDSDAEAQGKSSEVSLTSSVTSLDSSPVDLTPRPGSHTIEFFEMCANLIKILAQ
Focal adhesion kinase 1 (Homo sapiens), sequence (Q05397 2-1052 limits assumed): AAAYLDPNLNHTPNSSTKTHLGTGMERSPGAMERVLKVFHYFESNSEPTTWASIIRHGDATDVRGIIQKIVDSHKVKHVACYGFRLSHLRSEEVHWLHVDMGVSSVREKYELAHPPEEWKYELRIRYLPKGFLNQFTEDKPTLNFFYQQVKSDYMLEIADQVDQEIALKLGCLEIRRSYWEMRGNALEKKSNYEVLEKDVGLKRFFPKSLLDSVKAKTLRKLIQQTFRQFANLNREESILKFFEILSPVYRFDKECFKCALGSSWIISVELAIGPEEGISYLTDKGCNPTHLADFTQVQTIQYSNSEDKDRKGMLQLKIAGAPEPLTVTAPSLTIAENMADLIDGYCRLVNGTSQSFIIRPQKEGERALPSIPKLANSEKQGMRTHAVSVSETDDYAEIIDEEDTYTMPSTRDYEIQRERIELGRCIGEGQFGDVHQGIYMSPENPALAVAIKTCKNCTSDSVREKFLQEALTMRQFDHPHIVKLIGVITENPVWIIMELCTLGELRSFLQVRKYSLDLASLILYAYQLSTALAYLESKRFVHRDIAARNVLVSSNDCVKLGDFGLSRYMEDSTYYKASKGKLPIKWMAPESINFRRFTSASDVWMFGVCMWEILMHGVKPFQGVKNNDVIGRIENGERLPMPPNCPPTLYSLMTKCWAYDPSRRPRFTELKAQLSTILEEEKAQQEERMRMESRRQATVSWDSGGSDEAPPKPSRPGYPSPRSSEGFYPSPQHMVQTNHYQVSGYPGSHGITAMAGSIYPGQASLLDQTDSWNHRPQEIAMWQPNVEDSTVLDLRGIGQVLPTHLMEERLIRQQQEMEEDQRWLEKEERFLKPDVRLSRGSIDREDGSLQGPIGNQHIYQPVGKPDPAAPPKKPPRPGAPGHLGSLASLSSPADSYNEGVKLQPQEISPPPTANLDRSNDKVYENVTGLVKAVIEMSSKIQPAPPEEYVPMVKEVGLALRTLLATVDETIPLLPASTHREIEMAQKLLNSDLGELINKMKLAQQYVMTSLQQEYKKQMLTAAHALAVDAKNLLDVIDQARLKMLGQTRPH
Tyrosine-protein kinase Fgr (Homo sapiens), sequence (P09769 2-529 limits assumed): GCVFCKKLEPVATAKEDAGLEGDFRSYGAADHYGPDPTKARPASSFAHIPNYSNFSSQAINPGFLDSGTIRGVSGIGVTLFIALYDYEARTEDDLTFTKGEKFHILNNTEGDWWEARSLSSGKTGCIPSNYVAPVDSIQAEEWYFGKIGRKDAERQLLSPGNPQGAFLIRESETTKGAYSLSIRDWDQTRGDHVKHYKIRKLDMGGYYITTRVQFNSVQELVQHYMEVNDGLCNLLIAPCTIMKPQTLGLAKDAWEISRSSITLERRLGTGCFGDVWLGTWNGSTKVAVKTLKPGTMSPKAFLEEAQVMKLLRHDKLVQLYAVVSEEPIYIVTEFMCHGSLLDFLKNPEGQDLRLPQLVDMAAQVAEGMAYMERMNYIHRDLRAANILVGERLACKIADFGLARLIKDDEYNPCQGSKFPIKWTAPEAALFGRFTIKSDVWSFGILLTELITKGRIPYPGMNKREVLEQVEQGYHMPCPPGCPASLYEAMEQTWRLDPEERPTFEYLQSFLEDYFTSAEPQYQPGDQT
AP2-associated protein kinase 1 (Homo sapiens), sequence (Q2M2I8 whole entry, looked up): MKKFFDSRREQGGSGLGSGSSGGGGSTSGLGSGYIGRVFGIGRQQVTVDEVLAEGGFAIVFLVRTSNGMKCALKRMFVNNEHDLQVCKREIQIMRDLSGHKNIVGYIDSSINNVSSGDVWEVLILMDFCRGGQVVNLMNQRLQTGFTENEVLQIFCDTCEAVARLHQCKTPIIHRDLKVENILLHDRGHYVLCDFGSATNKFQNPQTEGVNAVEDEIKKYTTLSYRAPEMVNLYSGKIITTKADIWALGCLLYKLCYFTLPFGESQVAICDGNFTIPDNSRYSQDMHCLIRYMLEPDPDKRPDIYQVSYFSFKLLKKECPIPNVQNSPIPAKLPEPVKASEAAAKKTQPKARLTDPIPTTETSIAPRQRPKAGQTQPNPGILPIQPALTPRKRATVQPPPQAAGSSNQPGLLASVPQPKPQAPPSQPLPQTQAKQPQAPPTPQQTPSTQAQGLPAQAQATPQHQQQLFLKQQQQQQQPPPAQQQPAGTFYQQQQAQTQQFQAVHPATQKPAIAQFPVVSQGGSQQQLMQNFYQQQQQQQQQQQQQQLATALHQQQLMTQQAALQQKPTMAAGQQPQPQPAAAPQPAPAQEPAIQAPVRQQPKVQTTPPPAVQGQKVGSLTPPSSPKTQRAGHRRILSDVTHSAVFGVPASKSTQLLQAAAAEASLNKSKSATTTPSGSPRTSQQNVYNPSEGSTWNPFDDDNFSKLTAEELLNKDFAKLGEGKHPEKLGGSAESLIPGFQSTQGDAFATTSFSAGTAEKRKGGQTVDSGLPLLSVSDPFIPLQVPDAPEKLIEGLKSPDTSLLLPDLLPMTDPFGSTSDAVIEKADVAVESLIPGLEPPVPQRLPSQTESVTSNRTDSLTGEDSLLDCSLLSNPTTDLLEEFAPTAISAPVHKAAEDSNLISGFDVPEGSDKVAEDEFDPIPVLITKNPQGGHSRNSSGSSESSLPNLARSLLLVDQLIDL
Hepatocyte growth factor receptor (Homo sapiens), P08581 [Y1235D], sequence (P08581 whole entry Y1235D): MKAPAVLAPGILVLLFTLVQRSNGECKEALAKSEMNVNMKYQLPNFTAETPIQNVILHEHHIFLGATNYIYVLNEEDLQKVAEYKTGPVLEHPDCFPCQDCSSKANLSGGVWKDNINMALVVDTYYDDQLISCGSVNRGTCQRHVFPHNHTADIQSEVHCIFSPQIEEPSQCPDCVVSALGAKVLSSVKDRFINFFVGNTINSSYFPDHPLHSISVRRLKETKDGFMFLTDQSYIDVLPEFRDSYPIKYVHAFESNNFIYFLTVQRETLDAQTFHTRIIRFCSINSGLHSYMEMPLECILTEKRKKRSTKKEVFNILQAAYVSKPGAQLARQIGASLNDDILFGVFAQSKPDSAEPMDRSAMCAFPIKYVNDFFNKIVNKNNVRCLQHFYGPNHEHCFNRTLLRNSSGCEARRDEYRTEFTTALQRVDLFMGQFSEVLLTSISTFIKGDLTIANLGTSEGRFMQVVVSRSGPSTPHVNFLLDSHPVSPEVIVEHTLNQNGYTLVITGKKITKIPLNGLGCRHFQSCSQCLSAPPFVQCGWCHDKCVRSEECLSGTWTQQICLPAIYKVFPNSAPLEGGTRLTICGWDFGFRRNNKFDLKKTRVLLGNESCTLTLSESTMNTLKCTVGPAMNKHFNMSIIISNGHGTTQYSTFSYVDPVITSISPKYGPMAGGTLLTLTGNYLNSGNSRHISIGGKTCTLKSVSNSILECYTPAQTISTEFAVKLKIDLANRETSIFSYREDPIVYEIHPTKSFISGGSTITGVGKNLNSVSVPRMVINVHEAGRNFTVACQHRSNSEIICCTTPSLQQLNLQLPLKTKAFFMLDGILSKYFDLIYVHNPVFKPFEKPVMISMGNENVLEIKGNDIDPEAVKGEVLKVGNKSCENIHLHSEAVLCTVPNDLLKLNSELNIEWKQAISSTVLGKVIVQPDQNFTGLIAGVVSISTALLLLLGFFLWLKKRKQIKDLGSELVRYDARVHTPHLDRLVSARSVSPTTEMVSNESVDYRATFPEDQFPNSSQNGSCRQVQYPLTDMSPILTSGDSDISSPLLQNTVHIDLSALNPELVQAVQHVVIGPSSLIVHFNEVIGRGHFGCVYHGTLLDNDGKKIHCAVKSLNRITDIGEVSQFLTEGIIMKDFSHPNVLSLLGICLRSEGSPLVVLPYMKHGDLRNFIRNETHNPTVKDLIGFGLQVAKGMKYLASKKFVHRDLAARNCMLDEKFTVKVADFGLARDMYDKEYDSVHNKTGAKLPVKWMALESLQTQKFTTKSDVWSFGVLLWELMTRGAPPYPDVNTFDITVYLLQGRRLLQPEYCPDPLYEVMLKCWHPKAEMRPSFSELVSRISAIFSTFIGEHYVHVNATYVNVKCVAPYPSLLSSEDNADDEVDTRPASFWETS
Casein kinase I isoform delta (Homo sapiens), sequence (P48730 whole entry, looked up, canonical isoform): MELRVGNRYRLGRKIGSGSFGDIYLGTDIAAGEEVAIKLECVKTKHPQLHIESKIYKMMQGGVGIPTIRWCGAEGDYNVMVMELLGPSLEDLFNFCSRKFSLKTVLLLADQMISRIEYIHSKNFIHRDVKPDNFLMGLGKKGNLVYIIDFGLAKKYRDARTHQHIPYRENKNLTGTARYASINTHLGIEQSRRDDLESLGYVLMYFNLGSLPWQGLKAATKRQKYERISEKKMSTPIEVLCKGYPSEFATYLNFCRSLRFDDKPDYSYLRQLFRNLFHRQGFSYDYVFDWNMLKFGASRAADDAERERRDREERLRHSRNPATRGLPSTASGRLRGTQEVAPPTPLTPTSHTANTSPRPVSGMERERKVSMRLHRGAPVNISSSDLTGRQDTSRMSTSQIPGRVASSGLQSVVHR

Compound	inhibition [1] [%]	inhibition [2] [%]	inhibition [3] [%]	inhibition [4] [%]	inhibition [5] [%]	IC50 [6] [nM]	inhibition [7] [%]	inhibition [8] [%]	inhibition [9] [%]	inhibition [10] [%]	inhibition [11] [%]	inhibition [12] [%]	inhibition [13] [%]	inhibition [14] [%]	inhibition [15] [%]	inhibition [16] [%]	inhibition [17] [%]	inhibition [18] [%]	inhibition [20] [%]	inhibition [21] [%]	also measured
CN1CCN(c2ccc(-c3cnc4c(c3)N(Cc3cc(F)ccc3F)CCN4)cn2)CC1	< 50	< 50	< 50	< 50	< 50	33	< 50	< 50	< 50	< 50	< 50	< 50	67.2	< 50	< 50	< 50	< 50	< 50	< 50	< 50	inhibition [19]: < 50%
O=C(c1ccc(-c2cnc3c(c2)N(Cc2cc(Cl)ccc2C(F)(F)F)CCN3)cc1)N1CCC(N2CCCC2)CC1	< 50			< 50	< 50	10	< 50	< 50	< 50	88.5			98.9	< 50	< 50	< 50		< 50	< 50	< 50	
O=C(c1ccc(-c2cnc3c(c2)N(Cc2cc(Cl)ccc2C(F)(F)F)CCN3)cc1)N1CCCCC1	< 50			< 50	< 50	121	< 50	< 50	< 50	< 50			84.4	< 50	< 50	< 50		< 50	< 50	< 50	
CN1CCN(c2ccc(-c3cnc4c(c3)N(Cc3c(F)ccc(F)c3Cl)CCN4)cn2)CC1	< 50	71	< 50	< 50	< 50		< 50	< 50	< 50	< 50	< 50	< 50	83	< 50	< 50	< 50	96	< 50	< 50	< 50	inhibition [19]: < 50%
COC1CCN(C(=O)c2ccc(-c3cnc4c(c3)N(Cc3cc(Cl)ccc3C(F)(F)F)CCN4)cc2)CC1	< 50			< 50	< 50	40	< 50	< 50	< 50	< 50			94	< 50	< 50	< 50		< 50	< 50	< 50	
O=C(O)c1ccc(-c2cnc3c(c2)N(Cc2cc(Cl)ccc2C(F)(F)F)CCN3)cc1	< 50			< 50	< 50	1300	66.5	< 50	< 50	< 50				< 50	< 50	< 50		< 50	< 50	< 50	
CC(=O)N1CCN(c2cc(-c3cnc4c(c3)N(Cc3cc(Cl)ccc3C(F)(F)F)CCN4)ccn2)CC1	< 50	67	< 50	< 50	< 50	17	< 50	< 50	< 50	< 50	< 50	< 50	100	< 50	< 50	< 50	< 50	< 50	< 50	< 50	inhibition [19]: < 50%
FC(F)(F)c1ccc(Cl)cc1CN1CCNc2ncc(-c3ccnc(N4CCNCC4)c3)cc21	< 50	75	< 50	< 50	< 50	10	< 50	66	< 50	< 50	< 50	< 50	100	< 50	< 50	< 50	< 50	< 50	< 50	< 50	inhibition [19]: < 50%
CN1CCN(c2ccc(-c3cnc4c(c3)N(Cc3cc(Cl)ccc3C(F)(F)F)CCN4)cn2)CC1	< 50	< 50	< 50	< 50	< 50		< 50	< 50	< 50	< 50	< 50	< 50	98	< 50	< 50	< 50	< 50	< 50	< 50	< 50	inhibition [19]: < 50%
CN1CCN(c2ccc(-c3cnc4c(c3)N(Cc3cc(Cl)ccc3Cl)CCN4)cn2)CC1	< 50	< 50	< 50	< 50	< 50	11	< 50	< 50	< 50	< 50	< 50	< 50	94	< 50	< 50	< 50	< 50	< 50	< 50	< 50	inhibition [19]: < 50%
